Results on 30 compounds are retold here after ChEMBL document CHEMBL1154975, “Selective inducible microsomal prostaglandin E(2) synthase-1 (mPGES-1) inhibitors derived from an oxicam template” (Bioorg Med Chem Lett, 2010).

Where only a bound is given, the exact number is not on record here.

Test [1] concerns the target T1, Prostaglandin E synthase (Homo sapiens, UniProt O14684).
T1 sequence (O14684 whole entry): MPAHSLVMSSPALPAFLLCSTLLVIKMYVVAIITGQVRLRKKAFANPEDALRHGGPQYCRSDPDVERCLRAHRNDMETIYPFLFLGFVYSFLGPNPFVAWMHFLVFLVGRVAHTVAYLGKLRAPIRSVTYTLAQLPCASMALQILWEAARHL
Briefly: Inhibition of human mPGES1 assessed as PGE2 level after 41 sec by ELISA. The gist of the method:
(§1)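 Enzyme in 100 mM potassium phosphate pH 6.2 with 2.5 mM glutathione, compound added in DMSO. Reaction started with PGH2 (final 2 µM), stopped with 2.5 mM FeCl2, diluted 120-fold into ELISA buffer. PGE2 by ELISA against a standard curve. % control set between reference-inhibited and enzyme-only controls; IC50 by 4-parameter log fit of duplicate data.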

The target of test [2] is T1, Prostaglandin E synthase. Briefly: Inhibition of human mPGES1 in IL1-beta treated human FF cells assessed as blockade of PGH2 to PGE2 conversion after 50 mins by ELISA. It counts as cell-based. The gist of the method: (§2)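 Human fetal fibroblasts in DMEM/15% FBS at 37 °C, 5% CO2; after 20–24 h, stimulated 20–24 h with 1 ng/mL IL-1β, washed, compound 50 min in serum-free DMEM, then 10 µM arachidonic acid 10 min. PGE2 by ELISA. For PGF2α, SnCl2 added after compound for 10 min before arachidonic acid. IC50 from duplicate data.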

For test [3], the target named is T2, Prostaglandin G/H synthase 2 (Homo sapiens, UniProt P35354).
T2 sequence (P35354 whole entry): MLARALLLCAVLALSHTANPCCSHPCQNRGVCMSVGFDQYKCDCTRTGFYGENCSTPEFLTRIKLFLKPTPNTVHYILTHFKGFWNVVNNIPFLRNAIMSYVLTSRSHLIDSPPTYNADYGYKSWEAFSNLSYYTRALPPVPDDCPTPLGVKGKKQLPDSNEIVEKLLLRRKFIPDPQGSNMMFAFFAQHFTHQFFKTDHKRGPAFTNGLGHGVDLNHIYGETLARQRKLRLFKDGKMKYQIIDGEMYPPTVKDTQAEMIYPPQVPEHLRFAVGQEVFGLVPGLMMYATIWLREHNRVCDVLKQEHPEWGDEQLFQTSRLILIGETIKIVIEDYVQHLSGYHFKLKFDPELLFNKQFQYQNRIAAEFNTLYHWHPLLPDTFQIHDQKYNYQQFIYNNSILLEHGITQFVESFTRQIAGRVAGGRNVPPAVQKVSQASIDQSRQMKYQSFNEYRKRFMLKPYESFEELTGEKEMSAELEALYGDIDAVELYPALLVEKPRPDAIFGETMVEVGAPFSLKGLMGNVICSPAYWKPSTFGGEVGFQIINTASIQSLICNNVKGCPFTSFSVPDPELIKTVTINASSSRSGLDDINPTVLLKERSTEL
Briefly: Inhibition of human COX2 in IL1-beta treated human FF cells assessed as blockade of SnCl2-mediated PGH2 to PGF2alpha conversion after 50 mins by ELISA. Type of test: cell-based. The essentials:
as §2

Test [4] has as its target T2, Prostaglandin G/H synthase 2. Kind of test: Inhibition of human recombinant COX2.
Test [5] has as its target T3, Prostaglandin G/H synthase 1 (Homo sapiens, UniProt P23219). Briefly: Inhibition of human recombinant COX1.
Test [6] has as its target T4, Prostaglandin G/H synthase 2 (Homo sapiens) (UniProt P35354).
T4 sequence (whole entry): T2 sequence (P35354 whole entry)
Kind of test: Inhibition of COX2.

For test [7], the target named is T3, Prostaglandin G/H synthase 1. Briefly: Inhibition of COX1.
In test [8] the target is T1, Prostaglandin E synthase. Kind of test: Inhibition of mPGES1. The essentials:
as §1

A short description of test [9]: Inhibition of rat mPGES1.

T3 sequence (P23219 whole entry): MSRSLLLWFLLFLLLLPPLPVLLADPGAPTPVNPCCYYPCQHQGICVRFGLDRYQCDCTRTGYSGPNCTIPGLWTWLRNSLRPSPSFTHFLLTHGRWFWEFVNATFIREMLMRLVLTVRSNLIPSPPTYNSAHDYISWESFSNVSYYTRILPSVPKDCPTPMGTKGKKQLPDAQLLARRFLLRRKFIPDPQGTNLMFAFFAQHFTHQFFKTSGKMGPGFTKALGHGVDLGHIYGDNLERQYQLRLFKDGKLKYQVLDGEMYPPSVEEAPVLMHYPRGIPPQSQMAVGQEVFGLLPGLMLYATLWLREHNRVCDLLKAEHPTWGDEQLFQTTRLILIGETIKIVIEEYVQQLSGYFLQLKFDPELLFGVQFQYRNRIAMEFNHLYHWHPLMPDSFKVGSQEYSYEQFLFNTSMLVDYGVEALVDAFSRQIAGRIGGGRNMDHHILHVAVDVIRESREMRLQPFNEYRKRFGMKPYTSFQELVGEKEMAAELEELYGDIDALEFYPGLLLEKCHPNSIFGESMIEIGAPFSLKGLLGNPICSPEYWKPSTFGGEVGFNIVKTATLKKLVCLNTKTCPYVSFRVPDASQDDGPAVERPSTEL

Regarding `COc1ccc2c(c1)C(O)=C(C(=O)Nc1ccc(-c3ccc(Cl)c(Cl)c3)cc1)NS2(=O)=O`, the IC50 on Prostaglandin E synthase [1] was 0.69 µM; on Prostaglandin E synthase [2], 1.29 µM; in [3], over 100 µM.

`O=C(Nc1ccc(-c2cccc(Cl)c2Cl)cc1)C1=C(O)c2ccccc2S(=O)(=O)N1`: the IC50 on Prostaglandin E synthase [1] was 0.038 µM; at Prostaglandin E synthase [2], under 0.92 µM; in [3] it was 44.4 µM.

As to `O=C(Nc1cccc(C(=O)c2ccc(Cl)cc2)c1)C1=C(O)c2ccccc2S(=O)(=O)N1`, the half-maximal inhibitory concentration (IC50) at Prostaglandin E synthase [1] was found to be 3.91 µM; at Prostaglandin E synthase [2], 2.16 µM; in test [3] it was 95.3 µM.

As to `CN1C(C(=O)Nc2ccc(-c3ccc(Cl)c(Cl)c3)cc2)=C(O)c2ccccc2S1(=O)=O`, the IC50 came out at 0.28 µM on Prostaglandin E synthase [1] and 2.04 µM on Prostaglandin E synthase [2].

Consider `O=C(Nc1ccc(-c2ccccc2)cc1)C1=C(O)c2ccccc2S(=O)(=O)N1`, for which the IC50 at Prostaglandin E synthase [1] was 3.13 µM; on Prostaglandin E synthase [2], 6.73 µM; in test [3], 92.6 µM.

For the compound `O=C(CNS(=O)(=O)c1ccccc1CO)Nc1ccc(-c2ccc(Cl)c(Cl)c2)cc1`, on Prostaglandin E synthase [1], the IC50 was found to be 29.6 µM.

With `Cc1ccc(-c2ccc(NC(=O)C3=C(O)c4ccccc4S(=O)(=O)N3)cc2)cc1`, the half-inhibitory concentration (IC50) at Prostaglandin E synthase [1] was under 0.07 µM; at Prostaglandin E synthase [2] it was 2.24 µM; in [3], over 100 µM.

Regarding `O=C(Nc1ccc(-c2ccc(Cl)c(Cl)c2)cc1)C1NS(=O)(=O)c2ccccc2C1O` (stereo not given), the concentration for half-maximal inhibition (IC50) was 0.19 µM at Prostaglandin E synthase [1]; 0.67 µM at Prostaglandin E synthase [2]; over 100 µM in test [3]; over 50 µM in [4]; over 50 µM in test [5].

Turning to `O=C(Nc1ccc(CCc2ccc(Cl)c(Cl)c2)cc1)C1=C(O)c2ccccc2S(=O)(=O)N1`, the 50% inhibitory concentration (IC50) at Prostaglandin E synthase [1] is 0.11 µM; at Prostaglandin E synthase [2], 0.46 µM; in test [3], over 68 µM; in [4], 467 µM; in test [5], 489 µM. Moreover, the INH in test [6] and in test [7] was over 50 µM throughout.

For `Cc1ccc(-c2ccc(NC(=O)C3=C(O)c4ccccc4S(=O)(=O)N3)cc2)cc1C`, the figures for the IC50 (on Prostaglandin E synthase [1]; on Prostaglandin E synthase [2]; in [3]) were under 0.026 µM, under 0.75 µM and over 57.7 µM, respectively.

For `O=C(Nc1ccc(Nc2ccc(Cl)cc2)cc1)C1=C(O)c2ccccc2S(=O)(=O)N1`, the IC50 on Prostaglandin E synthase [1] was 0.15 µM; on Prostaglandin E synthase [2], 4.24 µM; in [3] it was over 100 µM.

For `O=C(Nc1ccc(-c2ccc(Cl)cc2Cl)cn1)C1=C(O)c2ccccc2S(=O)(=O)N1`, the IC50 at Prostaglandin E synthase [1] was determined as 11.7 µM.

As to `COc1ccc2c(c1)S(=O)(=O)NC(C(=O)Nc1ccc(-c3ccc(Cl)c(Cl)c3)cc1)=C2O`, the 50% inhibitory concentration (IC50) at Prostaglandin E synthase [1] turned out to be 3.05 µM.

Regarding `Fc1cccc(Cl)c1-c1nc(-c2ccc(C#Cc3ccc(C(F)(F)F)cc3)nc2)c(Br)[nH]1`, it took 0.0008 µM to reach half-maximal inhibition against Prostaglandin E synthase [8] (IC50).

In the case of `O=C(Nc1ccc(-c2ccc(Cl)cc2)cc1)C1=C(O)c2ccccc2S(=O)(=O)N1`, the IC50 at Prostaglandin E synthase [1] turned out to be 0.29 µM; on Prostaglandin E synthase [2] it was 1.45 µM; in test [3], 33.7 µM.

In the case of `O=C(Nc1ccc(-c2ccc(Cl)c(Cl)c2)cn1)C1=C(O)c2ccccc2S(=O)(=O)N1`, the IC50 at Prostaglandin E synthase [1] stood at 65.6 µM.

Consider `O=C(Nc1ccc(-c2ccc(Cl)cc2Cl)cc1)C1=C(O)c2ccccc2S(=O)(=O)N1`, for which the IC50 on Prostaglandin E synthase [1] is 0.043 µM; at Prostaglandin E synthase [2], under 0.76 µM; in test [3], over 74.8 µM.

With `O=C(Nc1ccccc1CCc1ccc(Cl)c(Cl)c1)C1=C(O)c2ccccc2S(=O)(=O)C1`, the IC50 is 1.68 µM at Prostaglandin E synthase [1], 3.4 µM at Prostaglandin E synthase [2] and over 90 µM in test [3].

As for `Cc1cccc(-c2ccc(NC(=O)C3=C(O)c4ccccc4S(=O)(=O)N3)cc2)c1C`, the figures for the IC50 (at Prostaglandin E synthase [1]; on Prostaglandin E synthase [2]; in test [3]) were 1 µM, 6.59 µM and 94.7 µM, respectively.

In the case of `COc1ccc(-c2ccc(NC(=O)C3=C(O)c4ccccc4S(=O)(=O)N3)cc2)cc1OC`, the IC50 at Prostaglandin E synthase [1] amounted to 32.2 µM.

In the case of `O=C(Nc1ccc(-c2ccc(Cl)nc2)cc1)C1=C(O)c2ccccc2S(=O)(=O)N1`, the IC50 at Prostaglandin E synthase [1] worked out at 12.7 µM.

`CC(C)c1ccc2c(c1)c(SC(C)(C)C)c(CC(C)(C)C(=O)O)n2Cc1ccc(Cl)cc1`: the IC50 in [9] came out at 3.2 µM.

As to `O=C(Nc1ccc(-c2ccc(Cl)c(Cl)c2)cc1)C1=C(O)c2ccc(O)cc2S(=O)(=O)N1`, at Prostaglandin E synthase [1], the IC50 amounted to 0.18 µM.

Take `O=C(Nc1ccc(C(=O)c2ccc(Cl)cc2)c(Cl)c1)C1=C(O)c2ccccc2S(=O)(=O)N1`: the figures for the 50% inhibitory concentration (IC50) (on Prostaglandin E synthase [1]; at Prostaglandin E synthase [2]; in test [3]) were 0.11 µM, 1.14 µM and 95.6 µM, respectively.

`O=C(Nc1ccc(-c2cccc(Cl)c2)cc1)C1=C(O)c2ccccc2S(=O)(=O)N1`: the IC50 on Prostaglandin E synthase [1] was 0.86 µM; on Prostaglandin E synthase [2], 3.44 µM; in test [3], 74.7 µM.

Consider `O=C(Nc1ccc(Oc2ccc(Cl)cc2)cc1)C1=C(O)c2ccccc2S(=O)(=O)N1`, for which the IC50 came to 0.53 µM at Prostaglandin E synthase [1], 6.73 µM on Prostaglandin E synthase [2] and 70 µM in test [3].

As for `O=C(Nc1ccc(-c2ccc(Cl)c(Cl)c2)cc1)C1=C(O)c2cc(O)ccc2S(=O)(=O)N1`, the half-inhibitory concentration (IC50) at Prostaglandin E synthase [1] is 0.098 µM; on Prostaglandin E synthase [2], 1.45 µM; in test [3] it was over 100 µM.

Take `O=C(CNS(=O)(=O)c1ccccc1C(=O)O)Nc1ccc(-c2ccc(Cl)c(Cl)c2)cc1`: the IC50 was 5.76 µM at Prostaglandin E synthase [1], 37.6 µM at Prostaglandin E synthase [2] and over 100 µM in test [3].

Regarding `N#Cc1ccc(-c2ccc(NC(=O)C3=C(O)c4ccccc4S(=O)(=O)N3)cc2)cc1`, the 50% inhibitory concentration (IC50) at Prostaglandin E synthase [1] is 3.96 µM.

For the compound `O=C(Nc1ccc(-c2ccc(Cl)c(Cl)c2)nc1)C1=C(O)c2ccccc2S(=O)(=O)N1`, the results for the IC50 (at Prostaglandin E synthase [1]; on Prostaglandin E synthase [2]; in test [3]) were 0.16 µM, 0.69 µM and 33.7 µM, respectively.
